How the values were obtained:
[1] = Cytotoxicity against dog Cf2Th-CCR5 cells infected with CD4-dependent pseudovirus HIV1 ADA incubated for 48 hrs by MTS assay
[2] = tested on: Human immunodeficiency virus 1; test: Antiviral activity against HIV1 HXB2 infected in human TZM-bl cells preincubated for 30 min followed by viral infection and measured after 3 days by luciferase based assay; type: functional, organism-based; details: Human immunodeficiency virus 1, M:B_HXB2R
Procedure, shortened: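 Single-cycle pseudovirus carrying HXB2 Env (CXCR4-tropic), made in HEK293T by co-transfecting an Env-deleted backbone (pSG3Δenv or pNL4-3.Luc.R-E-) with an Env plasmid. TZM-bl cells were seeded at 1 × 10^4/well and grown overnight. Virus was pretreated with graded compound concentrations, then added. Cells were washed and lysed, and IC50 was taken from percent inhibition.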

[3] = tested on: Human immunodeficiency virus 1; test: Antiviral activity against HIV1-ADA infected in human MOLT4 cells assessed as inhibition in cell to cell HIV1 transmission to human TZM-bl acceptor cells incubated for 24 hrs by luciferase based assay; type: functional, organism-based; details: Human immunodeficiency virus 1, 24 h
[4] = tested on: Human immunodeficiency virus 1; test: Antiviral activity against HIV1-3B infected in human H9 cells assessed as inhibition in cell to cell HIV1 transmission to human TZM-bl acceptor cells incubated for 24 hrs by luciferase based assay; type: functional, organism-based; details: Human immunodeficiency virus 1, 3B
[5] = tested on: TZM; test: Cytotoxicity against human TZM-bl cells incubated for 3 days by MTS assay; type: cell-based; details: 72 h
[6] = tested on: Human immunodeficiency virus 1; test: microbe, parasite or virus in culture; details: Human immunodeficiency virus 1, subtypeA
[7] = tested on: Human immunodeficiency virus 1; test: microbe, parasite or virus in culture; details: Human immunodeficiency virus 1, subtypeA; remark: listed apart in the source

SMILES	IC50 [2] [µM]	CC50 [5] [µM]	other results
CC1(C)CC(NC(=O)C(=O)Nc2ccc(Cl)cc2)CC(C)(C)N1			Activity [1]: Non-Toxic
COc1cnc(-n2cnc(C)n2)c2[nH]cc(C(=O)C(=O)N3CCN(C(=O)c4ccccc4)CC3)c12	< 0.001		IC50 [3]: 0.2 µM; IC50 [4]: 0.02 µM
NC[C@@H](NC(=O)c1ccc(-c2ccc(C(F)(F)F)cn2)[nH]1)c1ncc(CO)s1	0.96	> 122	
CC(C)(N)[C@H](NC(=O)c1ccc(-c2ccc(C(F)(F)F)cn2)[nH]1)c1nc(CO)cs1	0.58	59	
NC[C@H](NC(=O)c1ccc(-c2ccc(Cl)cn2)[nH]1)c1ncc(CO)s1	2.7	142	
NC[C@@H](NC(=O)c1ccc(-c2ccc(C(F)(F)F)nc2)[nH]1)c1nc(CO)cs1	12.7		
Cc1cc(-c2ccc(C(F)(F)F)cn2)[nH]c1C(=O)N[C@H](c1ncc(CO)s1)C(C)(C)N	0.43	37.5	
NC[C@@H](NC(=O)c1ccc(-c2ccc(F)cn2)[nH]1)c1nc(CO)cs1	> 11		
COc1cc(-c2ccc(C(=O)N[C@@H](CN)c3nc(CO)cs3)[nH]2)ccn1	> 11	> 133	
Cc1cc(-c2ccc(Cl)cn2)[nH]c1C(=O)N[C@@H](CN)c1ncc(CO)s1	2.4	95	
NC[C@@H](NC(=O)c1ccc(-c2ccc(C(F)(F)F)cn2)[nH]1)c1nc(CO)cs1	0.59	94.3	
Cc1ccc(-c2ccc(C(=O)N[C@H](CN)c3nc(CO)cs3)[nH]2)nc1	9.6		
NC[C@H](NC(=O)c1ccc(-c2ccc(C(F)(F)F)cn2)[nH]1)c1nc(C(O)CO)cs1 (stereo partly specified)	3.8	> 113	
NC[C@@H](NC(=O)c1ccc(-c2ccc(C(F)(F)F)cn2)[nH]1)c1nc(CCCO)cs1	2.3	> 114	
Cc1cc(-c2ccc(C(F)(F)F)cn2)[nH]c1C(=O)N[C@H](CN)c1nc(CO)cs1			Activity [1]: Non-Toxic
NC[C@H](NC(=O)c1ccc(-c2ccc(Cl)nc2)[nH]1)c1nc(CO)cs1	> 11	> 132	
Cc1cc(-c2ccc(C(F)(F)F)cn2)[nH]c1C(=O)N[C@@H](c1ncc(CO)s1)C(C)(C)N	0.6	35.3	
Cc1cc(-c2ccc(C(F)(F)F)cn2)[nH]c1C(=O)N[C@@H](CN)c1nc(CO)cs1		85	
NC[C@@H](NC(=O)c1ccc(-c2ccc(Cl)cn2)[nH]1)c1nc(CO)cs1	5	> 132	
Cc1cc(-c2ccc(C(F)(F)F)cn2)[nH]c1C(=O)N[C@H](CN)c1ncc(CO)s1		92.8	
NC[C@H](NC(=O)c1ccc(-c2ncc(Cl)cn2)[nH]1)c1nc(CO)cs1	> 15.8	> 66	
NC[C@H](NC(=O)c1ccc(-c2ccc(C(F)(F)F)cn2)[nH]1)c1ncc(C(O)CO)s1 (stereo partly specified)	5.9	> 113	
CC(C)(N)[C@H](NC(=O)c1ccc(-c2ccc(C(F)(F)F)cn2)[nH]1)c1ncc(CO)s1	0.5	42.4	
NC[C@@H](NC(=O)c1ccc(-c2ccc(C(F)(F)F)nn2)[nH]1)c1nc(CO)cs1	> 12	> 73	
Cc1cc(-c2ccc(Cl)cn2)[nH]c1C(=O)N[C@H](CN)c1ncc(CO)s1	1.2	98.3	

SMILES	IC50 [2] [µM]	CC50 [5] [µM]	other results
CC(C)(N)[C@@H](NC(=O)c1ccc(-c2ccc(C(F)(F)F)cn2)[nH]1)c1nc(CO)cs1	1.7	61	
NC[C@H](NC(=O)c1ccc(-c2ccc(C(F)(F)F)cn2)[nH]1)c1nccs1	1.2	93.6	
NC[C@@H](NC(=O)c1ccc(-c2ccc(C(F)(F)F)cn2)[nH]1)c1nc(CCO)cs1	1.7	100	
NC[C@@H](NC(=O)c1ccc(-c2ccc(C(F)(F)F)cn2)[nH]1)c1nccs1	2	89.3	
NC[C@@H](NC(=O)c1ccc(-c2ncc(Cl)cn2)[nH]1)c1nc(CO)cs1	> 15.8		
NC[C@H](NC(=O)c1ccc(-c2ccc(F)cn2)[nH]1)c1nc(CO)cs1	> 11	> 138	
NC[C@@H](NC(=O)c1ccc(-c2ccc(C(F)(F)F)cc2)[nH]1)c1ncc(CO)s1		42.4	IC50 [6]: 0.7 µM; IC50 [7]: 0.8 µM
COc1cc(-c2ccc(C(=O)N[C@H](CN)c3nc(CO)cs3)[nH]2)ccn1	> 11		
NC[C@H](NC(=O)c1ccc(-c2ccc(Cl)cn2)[nH]1)c1nc(CO)cs1	1.7		
NC[C@H](NC(=O)c1ccc(-c2ccc(C(F)(F)F)cn2)[nH]1)c1nc(CO)c(CO)s1	> 13		
CC(C)(N)[C@@H](NC(=O)c1ccc(-c2ccc(C(F)(F)F)cn2)[nH]1)c1ncc(CO)s1	0.52	74	
NC[C@@H](NC(=O)c1ccc(-c2ccc(Cl)cn2)[nH]1)c1ncc(CO)s1	0.85	144	
Cc1ccc(-c2ccc(C(=O)N[C@@H](CN)c3nc(CO)cs3)[nH]2)nc1	> 11	> 140	
NC[C@@H](NC(=O)c1ccc(-c2ccc(C(F)(F)F)cn2)[nH]1)c1ncc(C(O)CO)s1 (stereo partly specified)	2.1		
NC[C@H](NC(=O)c1ccc(-c2ccc(C(F)(F)F)cn2)[nH]1)c1nc(CO)cs1	0.3	77.9	
NC[C@@H](NC(=O)c1ccc(-c2ccc(C(F)(F)F)cn2)[nH]1)c1nc(CO)c(CO)s1	1.8	> 113	
NC[C@H](NC(=O)c1ccc(-c2ccc(C(F)(F)F)cn2)[nH]1)c1ncc(CO)s1	1.2		
NC[C@H](NC(=O)c1ccc(-c2ccc(C(F)(F)F)cn2)[nH]1)c1nc(CCCO)cs1	0.89	81.2	
NC[C@H](NC(=O)c1ccc(-c2ccc(C(F)(F)F)nc2)[nH]1)c1nc(CO)cs1	11.9	> 122	
NC[C@H](NC(=O)c1ccc(-c2ccc(C(F)(F)F)nn2)[nH]1)c1nc(CO)cs1	> 12		
NC[C@H](NC(=O)c1ccc(-c2ccc(C(F)(F)F)cn2)[nH]1)c1nc(CCO)cs1	0.76	91	
NC[C@@H](NC(=O)c1ccc(-c2ccc(C(F)(F)F)cn2)[nH]1)c1nc(C(O)CO)cs1 (stereo partly specified)	5.2		
NC[C@@H](NC(=O)c1ccc(-c2ccc(Cl)nc2)[nH]1)c1nc(CO)cs1	> 11		
CC(CN)(NC(=O)c1ccc(-c2ccc(C(F)(F)F)cn2)[nH]1)c1nc(CO)cs1 (racemic)	5.1	> 70.5	
Cc1cc(-c2ccc(C(F)(F)F)cn2)[nH]c1C(=O)NC(C)(CN)c1nc(CO)cs1 (racemic)	2.6	> 68.3	

Source: ChEMBL document CHEMBL4402563, “Preclinical Optimization of gp120 Entry Antagonists as anti-HIV-1 Agents with Improved Cytotoxicity and ADME Properties through Rational Design, Synthesis, and Antiviral Evaluation” (J Med Chem, 2020)
